# Rce1 inhib: yeast Rce1p protease inhibitors, primary screen, biochemical, fluorescence, cell-free homogeneous. yeast membranes, quenched prenylated peptide cleavage fluorescence. calls only. 0.27% of 290,000 active. AID 2563, 2010. CAAX prenyl protease 2 (Saccharomyces cerevisiae (strain ATCC 204508 / S288c)), Q03530;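 active means fall in fluorescence gain of 50% or more versus controls, with final raw signal at or below 3038400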;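 further: plate controls were neutral control wells for no effect and wells lacking membranes for full effect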
# Target sequence (Q03530 whole entry, looked up): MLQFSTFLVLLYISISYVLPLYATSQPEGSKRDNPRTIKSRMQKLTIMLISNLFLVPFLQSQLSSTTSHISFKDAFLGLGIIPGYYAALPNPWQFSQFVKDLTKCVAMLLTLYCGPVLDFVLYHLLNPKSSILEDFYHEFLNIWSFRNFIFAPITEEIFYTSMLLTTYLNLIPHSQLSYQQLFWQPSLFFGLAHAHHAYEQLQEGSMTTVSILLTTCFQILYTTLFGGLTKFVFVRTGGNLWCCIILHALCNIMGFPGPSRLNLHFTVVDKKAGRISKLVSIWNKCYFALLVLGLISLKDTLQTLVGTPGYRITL
# T cell modulator: modulators of CD8 T cell-vesicle binding, primary screen, mouse 2C CD8+ T cells, flow cytometry; 2C CD8+ T cell-vesicle binding; active compounds read low; response (vesicle binding), % at 7 µM; 0.068% of 330,000 active; AID 2052, 2009;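 active means response, share of CD8 T cells binding vesicles, and their 90th percentile fluorescence all below set limits, cut at about 80% in these data, passing the limit was not always enough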;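 further: values below 100% mean blocked vesicle binding to the CD8+ T cells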
#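 Incubation: binding step 1.5 h, 37 °C, antibody labelling 20 min, ice; system: murine 2C transgenic CD8+ T lymphocytes; technique: cytometric PE anti-B7-1 and Alexa647 anti-CD8 signals after 1% paraformaldehyde fixation; also added: QL9-charged Drosophila Ld/ICAM-1/B7-1 vesicles; control set: naked versus QL9-loaded vesicles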
# MIN6 prolif: inducers of MIN6 beta-cell proliferation, primary screen, ATP luminescence, uHTS; 0.29% of 330,000 active; MIN6 cells proliferation, ATPlite luminescence, 48 h; cells starved in 0.2% serum; 100% = growth in 10% serum; proliferation, % at 10 µM;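 active means compounds whose signal lies at least 3.5 SD above the mean of all wells on their plate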;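 further: 0% = DMSO-treated cells in low-serum medium and 100% = 10% serum control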
# CR mimetic SO: reduction of superoxide in aged yeast, primary screen, HTS | S. cerevisiae aged cells, superoxide DHE fluorescence; active compounds read low | superoxide response (% of plate mean), % at 10 µM | 0.18% of 330,000 active;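 active means superoxide response under a set limit, about three screen SD below normal, cut at about 65% in these data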;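 further: yeast aged for seven days with compound at 30 °C before DHE staining; 100% = average MFI of all compound-treated wells on the plate with controls excluded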
# V-ATPase pH: regulators of yeast V-ATPase proton pumping, primary screen, pHLuorin cytosolic pH fluorescence. S. cerevisiae. response, % at 10 µM. AID 504577, 2011. 0.37% of 350,000 active; in the data active means response mostly above about 7.3%, no sharp cut-off; inactive means mostly below about 5.4%; further: actives read high
# proKLK7 act: proKLK7 zymogen activators, primary screen, biochemical, fluorescence intensity; purified proKLK7, EDANS-DABCYL substrate fluorescence; 100% is mature enzyme control, 0% vehicle; activation, % at 7 µM; 0.9% of 370,000 active; Kallikrein-7 (Homo sapiens), P49862;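 active means activation above the mean of all tested compounds plus 3 SD, computed per campaign excluding outliers beyond control limits, cut at about 13% in these data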
# KLK7 act conf: proKLK7 zymogen activators, confirmation, biochemical, fluorescence intensity, triplicate | shares compounds with proKLK7 act | purified proKLK7, EDANS-DABCYL substrate fluorescence; scaled: vehicle 0, mature enzyme 100 | activation, % at 7 µM | 68% of 3,200 active | AID 686949, 2013;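 active means activation, as change over the incubation, above the mean of all tested compounds plus 3 SD, cut at about 13% in these data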
# EDANS interfere: EDANS-DABCYL substrate optical interference, artefact control for kallikrein-7 zymogen activator project, biochemical, fluorescence intensity, high throughput; shares compounds with proKLK7 act; no enzyme, 4 h; solvent 0%, active enzyme control 100%; activation, % at 7 µM; 80% of 3,200 active; AID 686952, 2013;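 active means activation above the all-compound mean plus 3 SD, ignoring values outside control-based bounds, cut at about 4.8% in these data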;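 further: value is the 4 h activation minus the activation read at time zero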
# * hit, by the source's call; i = inactive; ? = inconclusive; / = no result shown. Sampled rows, rich in hits. Any-hit rate of the full collection: about 1.9%.
SMILES,Rce1 inhib,T cell modulator,MIN6 prolif,CR mimetic SO,V-ATPase pH,proKLK7 act,KLK7 act conf,EDANS interfere
CC(C)CC(OC(=O)c1nsc(Cl)c1Cl)C(=O)NC1CCCC1 (stereo unspecified),/,192.2,0.0,101.2,0.4,0.6,/,/
Cc1nc2ccc(-c3nc4cc(N)ccc4o3)cc2[nH]1,i,404.4,-5.6,91.8,3.1,28.0*,45.9*,49.2*
Cc1c(-c2cccc(NC(=O)c3ccco3)c2)nc2ncccn12,?,280.6,-2.5,95.8,-3.6,91.0*,68.7*,80.8*
Cc1c(CC(=O)NCC(=O)NCC(=O)N[C@@H](Cc2ccccc2)C(=O)O)c(=O)oc2c(C)c(O)ccc12,/,/,/,/,/,71.9*,61.4*,73.6*
O=C(N1CCOCCOc2ccccc2OCCOCC1)C(F)(F)F,i,297.4,-2.8,101.7,-3.4,1.1,/,/
N#Cc1c(N)nc2c(c1-c1ccncc1)CCCCC2,i,261.5,-0.8,97.2,-7.6,0.4,/,/
COc1ccc(Cl)cc1NC(=O)c1nnn(CC(=O)Nc2ccc(C)c(C)c2)c1N,i,721.7,2.3,99.2,-2.2,0.3,/,/
Cc1ccc(C)c(N(CC(=O)Nc2ccc(-c3nc4ccc(C)cc4s3)cc2)S(C)(=O)=O)c1,i,299.6,0.0,102.5,1.7,19.5*,-8.4,-19.5
O=C(Nc1ccc(F)cc1)c1ccc2c(c1)S(=O)(=O)N=C1CCCCCN12,/,813.4,-1.8,93.2,-1.6,0.0,/,/
COc1ccc(CNC(C)CCc2ccccc2)cc1 (stereo unspecified),i,312.5,1.8,102.1,-1.1,-0.5,/,/
O=c1oc2c3c4c(cc2s1)CCCN4CCC3,i,398.5,-1.9,92.2,-2.0,-0.9,/,/
Cc1ccc(Cn2c(=S)[nH]c3ccc(N4CCOCC4)cc3c2=O)o1,i,170.0,-5.2,110.2,-1.0,45.1*,100.6*,104.9*
Cc1ccc(CN2CCCCC(NC(=O)c3cccc(C(F)(F)F)c3)C2=O)cc1 (stereo unspecified),/,/,/,/,/,-0.3,/,/
COc1ccc(-c2cn3cc(C(=O)NN)ccc3n2)cc1,i,304.1,-0.6,108.7,5.8,39.7*,7.7,10.0*
CCCCC1OC2(C)OC(=N)C1(C#N)C(C#N)(C#N)C2c1ccccc1 (stereo unspecified),/,476.8,/,96.8,-0.3,14.0*,46.9*,49.9*
COc1ccc(-c2nc3ccccc3c(=O)[nH]2)cc1,i,157.4,-3.0,107.2,2.4,-0.8,/,/
Nc1nc2ncccc2cc1C(=O)NC1CC1,/,/,/,/,/,24.6*,28.1*,26.9*
O=C(NCCc1ccc(F)cc1)c1coc(=O)c(Br)c1,i,231.0,-4.7,73.4,2.6,12.7*,30.2*,29.4*
CC(=O)c1ccc(N2CCN(C(=O)c3ccc(C(=O)c4ccccc4)cc3)CC2)cc1,/,486.4,-4.5,99.2,1.6,-0.2,/,/

# Screening data as filed in PubChem BioAssay.
